This is an account of results in ChEMBL document CHEMBL4371006, “Discovery of N-[4-(Quinolin-4-yloxy)phenyl]benzenesulfonamides as Novel AXL Kinase Inhibitors” (J Med Chem, 2018).

Activity calls are given as the source filed them. The rule behind the calls is not given here.

The target in data set [1] is Cyclin-dependent kinase 18 (Homo sapiens, UniProt Q07002). Kind of data set: Binding affinity to PCTK3 in SILAC-labeled human MDA-MB-231 cells lysate by mass spectrometry based kinAffinity assay. Format: subcellular. The method, boiled down:
(§1)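 MDA-MB-231 lysate applied to KinAffinity matrix of immobilized broadband kinase inhibitors at graded densities to obtain BC50 per target. Competition then run with increasing free compound to give CC50; Kd derived by Cheng-Prusoff. Two competition experiments in parallel to check equilibrium, one with lysate pre-incubated with compound before adding matrix. Quantitation by mass spectrometry.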

Data set [2] concerns the target Mitogen-activated protein kinase kinase kinase kinase 4 (Homo sapiens, UniProt O95819). Kind of data set: Binding affinity to MAP4K4 in SILAC-labeled human MDA-MB-231 cells lysate by mass spectrometry based kinAffinity assay. Format: subcellular. The method, boiled down: (§2)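 Chemical proteomics: MDA-MB-231 lysate bound to matrix of immobilized broad kinase inhibitors at several densities (BC50), then competed with increasing free compound (CC50); proteins quantified by mass spectrometry, Kd via Cheng-Prusoff. Two competition formats run in parallel to check equilibrium.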

In data set [3] the target is T1, Hepatocyte growth factor receptor (Homo sapiens, UniProt P08581). Kind of data set: Binding affinity to c-MET in SILAC-labeled human MDA-MB-231 cells lysate by mass spectrometry based kinAffinity assay. Format: subcellular. The method, boiled down: as §1
T1 sequence (P08581 whole entry): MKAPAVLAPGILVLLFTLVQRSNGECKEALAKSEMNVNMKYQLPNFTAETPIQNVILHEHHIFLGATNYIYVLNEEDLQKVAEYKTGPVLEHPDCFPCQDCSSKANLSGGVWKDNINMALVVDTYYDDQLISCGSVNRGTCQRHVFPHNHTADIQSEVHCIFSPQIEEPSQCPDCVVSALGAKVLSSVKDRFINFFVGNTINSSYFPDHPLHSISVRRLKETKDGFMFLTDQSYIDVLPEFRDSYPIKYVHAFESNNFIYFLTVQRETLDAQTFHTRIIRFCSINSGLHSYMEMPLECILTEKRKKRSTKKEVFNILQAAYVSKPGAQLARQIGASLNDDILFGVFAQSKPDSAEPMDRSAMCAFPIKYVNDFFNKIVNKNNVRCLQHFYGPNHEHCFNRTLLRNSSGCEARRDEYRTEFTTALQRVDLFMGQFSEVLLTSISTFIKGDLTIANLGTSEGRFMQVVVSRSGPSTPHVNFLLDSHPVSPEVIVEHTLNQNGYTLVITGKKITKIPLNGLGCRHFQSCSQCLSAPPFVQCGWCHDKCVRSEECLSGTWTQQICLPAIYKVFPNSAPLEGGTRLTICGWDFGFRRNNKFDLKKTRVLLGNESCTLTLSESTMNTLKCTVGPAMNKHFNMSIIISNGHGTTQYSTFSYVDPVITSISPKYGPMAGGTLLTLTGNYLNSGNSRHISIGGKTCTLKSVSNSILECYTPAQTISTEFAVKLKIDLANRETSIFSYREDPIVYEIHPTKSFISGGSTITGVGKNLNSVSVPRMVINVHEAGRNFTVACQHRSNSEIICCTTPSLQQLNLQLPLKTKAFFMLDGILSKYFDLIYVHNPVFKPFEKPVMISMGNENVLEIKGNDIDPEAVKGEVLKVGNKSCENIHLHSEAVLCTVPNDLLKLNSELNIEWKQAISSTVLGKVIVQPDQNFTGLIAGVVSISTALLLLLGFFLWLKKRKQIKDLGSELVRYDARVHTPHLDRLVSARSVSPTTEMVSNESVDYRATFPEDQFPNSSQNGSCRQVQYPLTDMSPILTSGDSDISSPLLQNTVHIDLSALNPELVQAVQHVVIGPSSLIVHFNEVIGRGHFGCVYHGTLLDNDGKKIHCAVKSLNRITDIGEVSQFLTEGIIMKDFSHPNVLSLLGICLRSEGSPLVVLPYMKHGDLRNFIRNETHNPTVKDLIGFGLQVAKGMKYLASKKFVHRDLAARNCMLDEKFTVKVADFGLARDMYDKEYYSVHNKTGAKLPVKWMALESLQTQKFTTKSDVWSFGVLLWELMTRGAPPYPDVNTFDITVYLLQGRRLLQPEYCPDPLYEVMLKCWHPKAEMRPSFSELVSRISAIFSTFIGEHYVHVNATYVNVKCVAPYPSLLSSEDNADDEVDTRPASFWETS
The nature of data set [4]: Toxicity in SCID/beige mouse xenografted with human MDA-MB-231 cells assessed as body weight gain at 30 mg/kg, ip bid measured 3 times per week starting at day 12. The settings on record: in vivo. Format: organism-based.
Data set [5] addresses Receptor-type tyrosine-protein kinase FLT3 (Homo sapiens) (UniProt P36888). Kind of data set: Inhibition of FLT3 (unknown origin) using fluorescence labeled peptide as substrate at 10 uM by IMAP assay. The method, boiled down:
(§3)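 IMAP fluorescence-polarization kinase assay at 10 µmol/L compound, run in triplicate by a contract lab. A fluorescently labeled substrate peptide is phosphorylated, then nanoparticles carrying trivalent metal bind the phosphopeptide and slow its rotation. Read-out is fluorescence polarization, expressed as percent inhibition.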

The target of data set [6] is Tyrosine-protein kinase JAK3 (Homo sapiens) (UniProt P52333). Nature of the data set: Inhibition of JAK3 (unknown origin) using fluorescence labeled peptide as substrate at 10 uM by IMAP assay.
In data set [7] the target is Tyrosine-protein kinase SYK (Homo sapiens) (UniProt P43405). Kind of data set: Inhibition of SYK (unknown origin) using fluorescence labeled peptide as substrate at 10 uM by IMAP assay.
In data set [8] the target is Serine/threonine-protein kinase B-raf (Homo sapiens) (UniProt P15056). Kind of data set: Binding affinity to BRAF (unknown origin) at 10 uM.
Sequence of Serine/threonine-protein kinase B-raf (Homo sapiens) (P15056 whole entry): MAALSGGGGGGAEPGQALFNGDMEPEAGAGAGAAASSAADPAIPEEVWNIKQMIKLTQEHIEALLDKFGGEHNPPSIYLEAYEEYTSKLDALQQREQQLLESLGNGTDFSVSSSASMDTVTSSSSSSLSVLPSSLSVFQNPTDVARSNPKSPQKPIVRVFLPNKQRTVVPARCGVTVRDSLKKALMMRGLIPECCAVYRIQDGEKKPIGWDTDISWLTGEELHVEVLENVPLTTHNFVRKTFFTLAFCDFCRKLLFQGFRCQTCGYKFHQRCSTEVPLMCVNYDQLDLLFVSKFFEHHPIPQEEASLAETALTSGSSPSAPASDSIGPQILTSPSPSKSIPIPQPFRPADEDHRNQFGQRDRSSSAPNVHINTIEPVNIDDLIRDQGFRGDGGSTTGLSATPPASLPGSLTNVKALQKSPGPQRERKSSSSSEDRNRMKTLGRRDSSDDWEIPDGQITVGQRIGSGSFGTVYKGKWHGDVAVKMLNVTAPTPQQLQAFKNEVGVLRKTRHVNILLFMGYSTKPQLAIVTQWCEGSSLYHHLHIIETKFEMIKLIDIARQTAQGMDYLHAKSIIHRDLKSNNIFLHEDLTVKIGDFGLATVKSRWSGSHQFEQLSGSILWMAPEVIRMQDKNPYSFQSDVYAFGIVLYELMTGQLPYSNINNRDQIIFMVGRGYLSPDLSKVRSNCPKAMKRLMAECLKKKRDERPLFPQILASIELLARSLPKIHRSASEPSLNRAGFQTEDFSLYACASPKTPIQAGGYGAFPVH
The target in data set [9] is Proto-oncogene tyrosine-protein kinase receptor Ret (Homo sapiens) (UniProt P07949). Nature of the data set: Inhibition of RET (unknown origin) using fluorescently-labeled peptide as substrate at 10 uM by IMAP fluorescence polarization assay. (Polarisation of emitted light reports the rotation of a fluorescent probe.)
Sequence of Proto-oncogene tyrosine-protein kinase receptor Ret (Homo sapiens) (P07949 whole entry): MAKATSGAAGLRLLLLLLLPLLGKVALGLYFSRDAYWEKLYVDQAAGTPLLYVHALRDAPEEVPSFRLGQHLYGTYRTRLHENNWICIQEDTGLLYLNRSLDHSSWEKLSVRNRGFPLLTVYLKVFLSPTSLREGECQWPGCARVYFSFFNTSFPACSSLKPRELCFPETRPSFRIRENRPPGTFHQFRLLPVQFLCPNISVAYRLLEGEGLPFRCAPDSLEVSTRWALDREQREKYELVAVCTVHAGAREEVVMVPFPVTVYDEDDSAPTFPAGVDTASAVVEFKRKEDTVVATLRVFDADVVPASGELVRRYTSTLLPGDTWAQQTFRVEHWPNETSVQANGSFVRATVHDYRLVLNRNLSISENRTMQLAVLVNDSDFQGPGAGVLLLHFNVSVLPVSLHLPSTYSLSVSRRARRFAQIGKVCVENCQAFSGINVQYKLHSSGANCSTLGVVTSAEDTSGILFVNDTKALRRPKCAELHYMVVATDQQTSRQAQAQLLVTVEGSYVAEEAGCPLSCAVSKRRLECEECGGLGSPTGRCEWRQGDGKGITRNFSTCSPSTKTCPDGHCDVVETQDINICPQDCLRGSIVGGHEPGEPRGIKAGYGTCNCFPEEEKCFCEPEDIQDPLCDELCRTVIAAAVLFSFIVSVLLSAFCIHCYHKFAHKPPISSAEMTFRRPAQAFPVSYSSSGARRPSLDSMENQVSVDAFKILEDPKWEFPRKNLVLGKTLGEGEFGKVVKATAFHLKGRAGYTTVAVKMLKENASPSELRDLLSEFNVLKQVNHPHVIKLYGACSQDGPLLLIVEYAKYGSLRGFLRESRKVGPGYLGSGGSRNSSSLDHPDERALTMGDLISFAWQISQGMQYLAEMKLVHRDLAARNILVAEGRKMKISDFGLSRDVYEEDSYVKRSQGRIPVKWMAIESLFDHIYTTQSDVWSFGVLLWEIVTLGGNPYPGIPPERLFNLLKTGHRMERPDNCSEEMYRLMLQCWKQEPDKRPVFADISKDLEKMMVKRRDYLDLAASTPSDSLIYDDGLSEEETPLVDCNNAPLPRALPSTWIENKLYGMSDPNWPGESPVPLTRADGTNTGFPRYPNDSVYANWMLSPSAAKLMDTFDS
Data set [10] has the same target. Nature of the data set: Inhibition of RET (unknown origin) using fluorescence labeled peptide as substrate at 10 uM by IMAP assay. Summed up:
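Kinase selectivity profiling, run by a contract lab, with the test compound at 10 µmol/L in triplicate. In the IMAP format, the kinase phosphorylates a fluorescently labelled substrate peptide in solution. A binding solution of trivalent metal-based nanoparticles is then added to capture the phosphopeptide, and the drop in rotational speed is read as fluorescence polarization. Results are given as percent inhibition of each kinase.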

Data set [11] addresses Serine/threonine-protein kinase B-raf (Homo sapiens) (UniProt P15056). Kind of data set: Inhibition of BRAF (unknown origin) at 10 uM by reporter probe displacement binding assay.
Data set [12] concerns the target Receptor tyrosine-protein kinase erbB-2 (Homo sapiens) (UniProt P04626). Nature of the data set: Inhibition of ERBB2 (unknown origin) using biotinylated peptide as substrate at 10 uM by TR-FRET assay. The method, boiled down:
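HTRF (TR-FRET) kinase assay at 10 µmol/L compound, in triplicate. A biotinylated kinase-specific peptide is phosphorylated. Detection uses a europium cryptate-labeled anti-phospho-residue antibody as donor and XL665-streptavidin as acceptor. Result is percent inhibition.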
For orientation: TR-FRET usually uses a lanthanide donor and a delayed reading to cut background.

Data set [13] deals with Insulin receptor (Homo sapiens) (UniProt P06213). Kind of data set: Inhibition of INSR (unknown origin) using fluorescently-labeled peptide as substrate at 10 uM by IMAP fluorescence polarization assay.
Data set [14] has as its target Tyrosine-protein kinase CSK (Homo sapiens, UniProt P41240). Kind of data set: Inhibition of CSK (unknown origin) using fluorescence labeled peptide as substrate at 10 uM by IMAP assay. Summed up:
as §3

A short description of data set [15]: Toxicity in mouse allografted with AXL expressing mouse MXT cells assessed as morbidity at 15 mg/kg, ip qd administered 21 consecutive days. The class given is organism-based. Particulars: in vivo.
The nature of data set [16]: Antitumor activity against AXL expressing mouse MXT cells allografted in mouse assessed as survival time at 5 mg/kg, ip qd administered 21 consecutive days (reference value: 100%). The class given is functional. Summed up:
(§4)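 MXT mammary tumour cells implanted subcutaneously and staged to about 125 mm3. Dosing then began: once daily ip for 21 consecutive days, at 5 or 15 mg/kg, alongside a vehicle group, with 7 animals per group. Survival in days was recorded for each animal and given as mean ± SD, and as T/C% against the vehicle group (vehicle = 100%).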

The nature of data set [17]: Antitumor activity against AXL expressing mouse MXT cells allografted in mouse assessed as survival time at 15 mg/kg, ip qd administered 21 consecutive days. Format: functional. The method, boiled down: as §4
Data set [18] in a line: Antitumor activity against AXL expressing mouse MXT cells allografted in mouse assessed as prolongation of survival time at 5 to 15 mg/kg, ip qd administered 21 consecutive days. The class given is functional. Particulars: read-out: MED. Summed up: as §4
For data set [19], the target named is Enoyl-CoA hydratase, mitochondrial (Homo sapiens, UniProt P30084). Nature of the data set: Binding affinity to ECHS1 in SILAC-labeled human MDA-MB-231 cells lysate by mass spectrometry based kinAffinity assay. Format: subcellular. The method, boiled down:
as §2

The target in data set [20] is Serine/threonine-protein kinase SIK3 (Homo sapiens, UniProt Q9Y2K2). Kind of data set: Binding affinity to QSK in SILAC-labeled human MDA-MB-231 cells lysate by mass spectrometry based kinAffinity assay. The class given is subcellular. The method, boiled down: as §1
Data set [21] addresses Serine/threonine-protein kinase TBK1 (Homo sapiens, UniProt Q9UHD2). Kind of data set: Binding affinity to TBK1 in SILAC-labeled human MDA-MB-231 cells lysate by mass spectrometry based kinAffinity assay. The class given is subcellular. Summed up: as §1
In data set [22] the target is LIM domain kinase 2 (Homo sapiens, UniProt P53671). Nature of the data set: Binding affinity to LIMK2 in SILAC-labeled human MDA-MB-231 cells lysate by mass spectrometry based kinAffinity assay. The class given is subcellular. Summed up:
as §2

The target of data set [23] is T1, Hepatocyte growth factor receptor. Kind of data set: Binding affinity to MET in SILAC-labeled human MDA-MB-231 cells lysate by mass spectrometry based kinAffinity assay. The class given is subcellular. The method, boiled down:
as §2

For data set [24], the target named is 5-azacytidine-induced protein 2 (Homo sapiens, UniProt Q9H6S1). Nature of the data set: Binding affinity to AZI2 in SILAC-labeled human MDA-MB-231 cells lysate by mass spectrometry based kinAffinity assay. The class given is subcellular. The method, boiled down: as §2

As usually defined, the T/C is the ratio of treated to control.

Sequence of Cyclin-dependent kinase 18 (Q07002 whole entry): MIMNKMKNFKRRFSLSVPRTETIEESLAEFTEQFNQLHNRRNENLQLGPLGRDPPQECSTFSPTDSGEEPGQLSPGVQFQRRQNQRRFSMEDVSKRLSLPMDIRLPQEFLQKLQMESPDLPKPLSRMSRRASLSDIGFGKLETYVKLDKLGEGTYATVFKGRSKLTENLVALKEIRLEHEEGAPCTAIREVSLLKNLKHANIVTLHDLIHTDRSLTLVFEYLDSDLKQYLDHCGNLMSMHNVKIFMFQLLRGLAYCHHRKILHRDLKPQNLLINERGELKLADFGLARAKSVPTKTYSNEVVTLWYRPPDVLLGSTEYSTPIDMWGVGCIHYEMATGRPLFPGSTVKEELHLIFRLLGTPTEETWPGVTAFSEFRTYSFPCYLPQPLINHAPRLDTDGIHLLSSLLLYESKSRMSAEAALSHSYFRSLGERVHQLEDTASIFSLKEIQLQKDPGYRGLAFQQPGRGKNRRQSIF
Sequence of Serine/threonine-protein kinase TBK1 (Q9UHD2 whole entry, the tested form may be a part): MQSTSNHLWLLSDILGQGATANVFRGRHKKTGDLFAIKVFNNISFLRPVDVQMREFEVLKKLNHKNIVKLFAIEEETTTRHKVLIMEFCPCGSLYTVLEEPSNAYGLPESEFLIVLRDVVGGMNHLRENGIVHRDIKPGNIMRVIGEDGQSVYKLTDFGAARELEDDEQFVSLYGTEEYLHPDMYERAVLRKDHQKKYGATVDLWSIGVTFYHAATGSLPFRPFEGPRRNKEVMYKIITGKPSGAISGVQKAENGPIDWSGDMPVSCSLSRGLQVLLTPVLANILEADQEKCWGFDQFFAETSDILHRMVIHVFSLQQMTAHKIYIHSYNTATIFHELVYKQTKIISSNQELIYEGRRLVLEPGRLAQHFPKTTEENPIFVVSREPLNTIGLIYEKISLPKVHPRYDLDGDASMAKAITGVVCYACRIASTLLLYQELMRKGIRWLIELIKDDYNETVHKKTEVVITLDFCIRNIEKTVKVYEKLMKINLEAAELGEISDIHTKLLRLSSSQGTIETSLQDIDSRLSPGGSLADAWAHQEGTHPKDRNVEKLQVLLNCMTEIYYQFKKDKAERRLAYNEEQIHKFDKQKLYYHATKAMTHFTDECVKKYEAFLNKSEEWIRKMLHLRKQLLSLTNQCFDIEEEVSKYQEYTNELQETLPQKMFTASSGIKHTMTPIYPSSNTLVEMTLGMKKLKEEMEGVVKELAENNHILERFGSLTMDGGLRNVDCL
Sequence of Enoyl-CoA hydratase, mitochondrial (P30084 whole entry): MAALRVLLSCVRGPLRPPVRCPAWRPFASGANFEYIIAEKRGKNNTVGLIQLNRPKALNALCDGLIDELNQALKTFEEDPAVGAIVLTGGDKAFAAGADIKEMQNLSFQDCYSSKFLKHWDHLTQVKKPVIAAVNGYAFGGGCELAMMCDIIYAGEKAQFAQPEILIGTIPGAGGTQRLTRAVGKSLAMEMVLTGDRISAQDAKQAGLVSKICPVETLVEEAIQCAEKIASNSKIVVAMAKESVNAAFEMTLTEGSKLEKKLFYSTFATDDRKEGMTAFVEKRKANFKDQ

In the case of `COc1cc2c(Oc3ccc(NS(=O)(=O)c4cc(F)ccc4F)cc3F)ccnc2cc1OCCCN1CCN(C)CC1`, the “Kd(free)” value in data set [1] was over 6.194 µM; in data set [2], 3.75 µM; in data set [3], 0.041 µM. Also, the Activity result in [4] was “Toxic”.

`COc1cc2c(Oc3ccc(NS(=O)(=O)c4ccccc4C(F)(F)F)cc3F)ccnc2cc1OCCCN1CCN(C)CC1`: the inhibition entry in [5], in data set [6], in [7], in data set [8], in [9] and in data set [10] was “Active” throughout. Further, the inhibition result in data set [11], in data set [12], in data set [13] and in [14] was “Active” throughout.

For the compound `COc1cc2c(Oc3ccc(NS(=O)(=O)c4cc(F)ccc4F)cc3F)ccnc2cc1OCCCN1CCCC(C)C1` (centres undefined), in data set [15], the Activity entry was “Non-Toxic”. Besides, the T/C worked out at 118% in data set [16] and 127% in data set [17]. Besides, the minimal effective dose in [18] was 5 mg/kg.

As to `COc1cc2c(Oc3ccc(NS(=O)(=O)c4c(F)cccc4F)cc3F)ccnc2cc1OCCCN1CCN(C)CC1`, the “Kd(free)” value in data set [19] worked out at 9.237 µM; in data set [20], 7.63 µM; in [21], 3.273 µM; in [22] it was 2.784 µM; in data set [23] it was 0.006 µM; in data set [24] it was 2.982 µM.
